In data set [1] the target is PRMT5/MEP50 complex (Homo sapiens, UniProt O14744+Q9BQA1). Briefly: Binding affinity to PRMT5/MEP50 (unknown origin) assessed as dissociation constant by FITC- Competitive binding assay. The format is protein-complex assay.
In data set [2] the target is T1, PRMT5/MEP50 complex (Homo sapiens, UniProt O14744). Briefly: Binding affinity to PRMT5/MEP50 (unknown origin) assessed as inhibition constant by FITC- Competitive binding assay. The format is protein-complex assay. Summed up: (§1)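 Competitive FP: 1 nM FITC-labeled tracer peptide with PRMT5-MEP50 (194 nM with tracer 50; 600 nM with tracer 21); unlabeled peptide titrated as two-fold dilutions in 50 mM HEPES, 250 mM NaCl, 1 mM TCEP, 0.01% Tween 20, pH 8.0; room temperature up to 1 h 45 min; read 485/535 nm; triplicate.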
T1 sequence (O14744 whole entry): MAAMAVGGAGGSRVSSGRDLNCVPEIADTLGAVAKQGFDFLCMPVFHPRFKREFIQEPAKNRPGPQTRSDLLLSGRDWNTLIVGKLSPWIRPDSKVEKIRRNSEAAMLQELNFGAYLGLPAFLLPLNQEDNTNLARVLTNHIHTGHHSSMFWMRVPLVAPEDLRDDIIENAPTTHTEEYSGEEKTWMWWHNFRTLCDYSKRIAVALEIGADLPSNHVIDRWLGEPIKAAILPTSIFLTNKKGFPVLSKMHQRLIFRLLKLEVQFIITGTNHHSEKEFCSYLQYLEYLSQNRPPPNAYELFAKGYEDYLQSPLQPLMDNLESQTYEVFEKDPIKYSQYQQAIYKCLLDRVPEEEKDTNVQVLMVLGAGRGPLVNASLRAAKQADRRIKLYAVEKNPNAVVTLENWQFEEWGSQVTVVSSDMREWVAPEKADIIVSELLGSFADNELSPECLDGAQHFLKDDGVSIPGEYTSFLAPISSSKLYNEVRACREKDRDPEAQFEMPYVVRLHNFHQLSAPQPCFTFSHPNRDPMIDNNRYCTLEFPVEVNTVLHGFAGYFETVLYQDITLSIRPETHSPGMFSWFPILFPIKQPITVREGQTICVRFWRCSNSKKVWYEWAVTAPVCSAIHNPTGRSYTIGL
T1 sequence (Q9BQA1 whole entry, further chain): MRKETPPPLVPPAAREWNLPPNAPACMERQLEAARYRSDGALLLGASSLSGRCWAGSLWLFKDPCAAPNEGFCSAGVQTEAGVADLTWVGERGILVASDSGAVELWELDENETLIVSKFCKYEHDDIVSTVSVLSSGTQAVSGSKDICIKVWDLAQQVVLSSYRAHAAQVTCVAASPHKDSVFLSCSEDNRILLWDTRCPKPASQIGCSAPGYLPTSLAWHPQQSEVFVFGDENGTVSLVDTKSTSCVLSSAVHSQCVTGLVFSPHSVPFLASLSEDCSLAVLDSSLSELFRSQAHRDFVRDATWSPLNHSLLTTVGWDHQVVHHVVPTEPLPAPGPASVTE

In data set [3] the test system is Flp-In-T-REx-293. Briefly: Inhibition of PRMT5/RioK1 protein-protein interaction in human Flp-In-T-REx-293 cells over-expressed with GFP-RioK1 at 50 uM incubated for 2 hrs by immunoprecipitation assay. The format is cell-based. The essentials: (§2)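 S100 extracts from induced Flp-In T-REx 293 cells expressing GFP-tagged proteins were treated with peptide at 50 µM (or DMSO) for 1 h at room temperature. GFP-Trap beads were then added for 2 h at 4 °C and washed. Co-purified PRMT5, MEP50, RioK1 and pICln were detected by immunoblot with fluorescent secondary antibodies.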

A short description of data set [4]: Inhibition of full length human ICLN/PRMT5 (unknown origin) protein-protein interaction by fluorescence polarization assay.
Data set [5] concerns Flp-In-T-REx-293. The data set can be described thus: Inhibition of PRMT5/RioK1 protein-protein interaction in human Flp-In-T-REx-293 cells over-expressed with GFP-PRMT5 at 50 uM incubated for 2 hrs by immunoprecipitation assay. The format is cell-based. Summed up: as §2
The target in data set [6] is T1, PRMT5/MEP50 complex. Briefly: Inhibition of PRMT5/MEP50 (unknown origin) incubated for 1 to 2 hrs in presence of tracer 21 by competitive fluorescence polarization assay. The format is protein-complex assay. Summed up:
as §1
(In fluorescence polarisation assays a small probe gives low polarisation when free and higher when bound to something large.)

In data set [7] the target is T1, PRMT5/MEP50 complex. Briefly: Inhibition of PRMT5/MEP50 (unknown origin) incubated for 1 to 2 hrs in presence of tracer 50 by competitive fluorescence polarization assay. The format is protein-complex assay. Summed up:
as §1

Data set [8] is described as follows: Stability in human U2OS cells assessed as half life incubated upto 24 hrs by HPLC analysis. The format is ADME, cell-based. The settings on record: U2OS cell lysate.

Usually Kd stands for the constant that tells how readily two partners part at equilibrium. A word on the Ki: it is a dissociation constant, usually derived from enzyme kinetics or from competition with a known ligand. For orientation: IC50 means the point on the concentration scale where inhibition reaches its midpoint. As a reminder, the half-life is the time in which the quantity being followed falls by half.

Active and inactive are the calls of the source. No cut-off for these calls is given here.

PRMT5/MEP50 complex (Homo sapiens, UniProt O14744+Q9BQA1), sequence (O14744 whole entry): as the sequence (O14744 whole entry) above
PRMT5/MEP50 complex (Homo sapiens, UniProt O14744+Q9BQA1), sequence (Q9BQA1 whole entry): as the sequence (Q9BQA1 whole entry, further chain) above

As to `CC(C)[C@H](NC(=O)[C@H](CCCNC(=N)N)NC(=O)[C@H](CO)NC(=O)COCCOCCNC(=S)Nc1ccc2c(c1)C(=O)OC21c2ccc(O)cc2Oc2cc(O)ccc21)C(=O)N[C@H](C(=O)N1CCC[C@H]1C(=O)N[C@H]1CCNC(=O)CC[C@H](C(=O)N[C@@H](CC(=O)O)C(=O)N[C@@H](C)C(=O)N[C@@H](CC(=O)O)C(N)=O)NC(=O)[C@H](Cc2ccccc2)NC(=O)[C@H](CCC(N)=O)NC1=O)C(C)C`, the Kd at PRMT5/MEP50 complex [1] was greater than 2 µM. Consider `CC(C)[C@H](NC(=O)[C@H](CCCNC(=N)N)NC(=O)[C@H](CO)NC(=O)COCCOCCNC(=S)Nc1ccc2c(c1)C(=O)OC21c2ccc(O)cc2Oc2cc(O)ccc21)C(=O)N[C@H](C(=O)N1CCC[C@H]1C(=O)N[C@H]1C/C=C/C[C@H](C(=O)N[C@@H](CC(=O)O)C(=O)N[C@@H](C)C(=O)N[C@@H](CC(=O)O)C(N)=O)NC(=O)[C@H](Cc2ccccc2)NC(=O)[C@H](CCC(N)=O)NC1=O)C(C)C` (stereo in doubt; form 2), for which the Kd on PRMT5/MEP50 complex [1] is greater than 2 µM. Consider `CC(=O)N[C@H](C(=O)N1CCC[C@H]1C(=O)N[C@H]1C/C=C\CC[C@H](C(=O)N[C@@H](CC(=O)O)C(=O)N[C@@H](C)C(=O)N[C@@H](CC(=O)O)C(=O)N[C@@H](CCCCNC(=S)Nc2ccc3c(c2)C(=O)OC32c3ccc(O)cc3Oc3cc(O)ccc32)C(N)=O)NC(=O)[C@H](Cc2ccccc2)NC(=O)[C@H](CCC(N)=O)NC1=O)C(C)C`, for which, at PRMT5/MEP50 complex [1], the Kd was greater than 2 µM. As for Ac-SRVVPGQFDDAD-NH2, the Ki on PRMT5/MEP50 complex [2] was 1.8 µM. As for `CC(C)[C@H](NC(=O)[C@H](CCCNC(=N)N)NC(=O)[C@H](CO)NC(=O)COCCOCCNC(=S)Nc1ccc2c(c1)C(=O)OC21c2ccc(O)cc2Oc2cc(O)ccc21)C(=O)N[C@H](C(=O)N1CCC[C@H]1C(=O)N[C@H]1CNC(=O)C[C@H](C(=O)N[C@@H](CC(=O)O)C(=O)N[C@@H](C)C(=O)N[C@@H](CC(=O)O)C(N)=O)NC(=O)[C@H](Cc2ccccc2)NC(=O)[C@H](CCC(N)=O)NC1=O)C(C)C`, on PRMT5/MEP50 complex [1], the Kd was greater than 2 µM. With `CC(=O)N[C@H](C(=O)N1CCC[C@H]1C(=O)N[C@H]1CCCCC[C@@H](C(=O)N[C@@H](CC(=O)O)C(=O)N[C@@H](C)C(=O)N[C@@H](CC(C(=O)O)C(=O)O)C(N)=O)NC(=O)[C@H](Cc2ccc([N+](=O)[O-])cc2)NC(=O)[C@H](CCC(N)=O)NC1=O)C(C)C`, the inhibition entry in the data set with Flp-In-T-REx-293 [3] and with Flp-In-T-REx-293 [5] was “Active” each time. For the same compound, the IC50 in data set [4] stood at 0.654 µM.

For the compound Ac-VPGQFDDAD-NH2, the IC50 is 2.49 µM on PRMT5/MEP50 complex [6] and 5.3 µM at PRMT5/MEP50 complex [7]. Also, in data set [8], the half-life is 4.4 h. Besides, the Ki on PRMT5/MEP50 complex [2] is 0.862 µM. Take `CC(C)[C@H](NC(=O)[C@H](CCCNC(=N)N)NC(=O)[C@H](CO)NC(=O)COCCOCCNC(=S)Nc1ccc2c(c1)C(=O)OC21c2ccc(O)cc2Oc2cc(O)ccc21)C(=O)N[C@H](C(=O)N1CCC[C@H]1C(=O)N[C@H]1CNC(=O)CC[C@H](C(=O)N[C@@H](CC(=O)O)C(=O)N[C@@H](C)C(=O)N[C@@H](CC(=O)O)C(N)=O)NC(=O)[C@H](Cc2ccccc2)NC(=O)[C@H](CCC(N)=O)NC1=O)C(C)C`: on PRMT5/MEP50 complex [1], the Kd is greater than 2 µM.

The values above are taken from ChEMBL document CHEMBL5214998, “Development of Macrocyclic PRMT5-Adaptor Protein Interaction Inhibitors” (J Med Chem, 2022).
